Published values pooled from the literature.
Compare with care: the assays were run in different laboratories.
Target: Serine/threonine-protein kinase SIK2 (SIK2, Homo sapiens, UniProt Q9H0K1)

C[C@@H](c1cccc(C#N)c1)n1cc(Cl)cc(C(N)=O)c1=N — remaining binding (cell-free assay; competition with immobilised ligand; 1 µM): 100%
O=C(NCCCN1CCOCC1)c1ccc(Nc2ncc(Cl)c(-c3ccc(Cl)s3)n2)cc1 — remaining binding (binding; competition with immobilised ligand; 1 µM): 37%
O=C(NCC1CCOCC1)c1n[nH]cc1NC(=O)c1c(F)cccc1F — remaining binding (binding; competition with immobilised ligand; 1 µM): 83%
O=C(NCCCN1CCOCC1)c1ccc(Nc2nccc(-c3cc4ccccc4s3)n2)cc1 — remaining binding (binding; competition with immobilised ligand; 1 µM): 51%
CCC(=N\O)/C(C)=C/c1ccc(F)cc1 — remaining binding (cell-free assay; competition with immobilised ligand; 1 µM): 100%
c1cnn2ncc(-c3ccnc(N4CCC45COC5)n3)c2c1 — remaining binding (binding; 1 µM): 96%
CC(C)CC(=O)N1CCc2nc(-c3ccc(Br)cc3)nc(N(C)Cc3ccccc3)c2C1 — remaining binding (cell-free assay; competition with immobilised ligand; 0.1 µM): 100%
C[C@H]1CCN(c2nccc(-c3cnn4ncccc34)n2)C1 — remaining binding (binding; 1 µM): 100%
c1ccc(N2CCN(Cc3nc4ccccc4[nH]3)CC2)nc1 — remaining binding (binding; competition with immobilised ligand; 1 µM): 100%
N[C@@H]1CCN(c2nccc(-c3cnn4ncccc34)n2)C1 — remaining binding (binding; 1 µM): 100%
O=C(c1ccc(Nc2ncc(Cl)c(-c3ccc(Cl)s3)n2)cc1)N1CCC(N2CCCC2)CC1 — remaining binding (binding; competition with immobilised ligand; 1 µM): 21%
CNCc1ccccc1-c1csc([C@H](C)Nc2nc(C)nc3cc(OC)c(OC)cc23)c1 — remaining binding (cell-free assay; competition with immobilised ligand; 1 µM): 100%
CN(C)c1nccc(-c2cnc3ncccn23)n1 — remaining binding (binding; 1 µM): 100%
CCN1CCN(Cc2ccc(C(=O)Nc3ccc(C)c(Oc4ccc5c(c4)CC(=O)N5)c3)cc2C(F)(F)F)CC1 — remaining binding (binding; competition with immobilised ligand; 1 µM): 80%
CN(C)c1nccc(-c2cnn3ncccc23)n1 — remaining binding (binding; 1 µM): 100%
COc1cc(-c2cn(C3CCc4c(F)cccc4N(CC(F)(F)F)C3=O)nn2)ccc1-n1cnc(C)c1 (stereo not shown) — remaining binding (cell-free assay; competition with immobilised ligand; 1 µM): 100%
Nc1ncc2c(n1)-c1c([nH]c3ccc(C#CC4CC4)cc13)CCCC2 — remaining binding (binding; competition with immobilised ligand; 1 µM): 81%
c1cncc(-c2cccc(Nc3nccc(NC4CCCCC4)n3)c2)c1 — remaining binding (binding; competition with immobilised ligand; 10 µM): 73%
FC(F)(F)Oc1cccc(-c2cnc3ccc(-c4ccncc4)nn23)c1 — remaining binding (binding; competition with immobilised ligand; 5 µM): 52%
COc1ncc2cc3ccccc3nc2c1C#N — remaining binding (cell-free assay; competition with immobilised ligand; 5 µM): 94%
Cc1cnn2ncc(-c3ccnc(N(C)C)n3)c2c1 — remaining binding (binding; 1 µM): 100%
CNC(=O)[C@@H]1CC[C@@H](n2c(-c3ccc4cnccc4c3)nc3ccc(C(=O)NCc4cccc(C(N)=O)c4)cc32)C1 — remaining binding (binding; competition with immobilised ligand; 1 µM): 97%
